Results from ChEMBL document CHEMBL5523688, “Selective targeting of human TET1 by cyclic peptide inhibitors: Insights from biochemical profiling” (Bioorg Med Chem, 2024).

Experiments:
[1] = biological target: Methylcytosine dioxygenase TET1 (Homo sapiens, UniProt Q8NFU7); test: Inhibition of N-terminal 3xFlag-tagged recombinant human TET1 catalytic domain (E1418 to V2136 residues) expressed in baculovirus infected Sf9 cells using 5-methylcytosine as substrate preincubated for 10 mins followed by substrate and DNA-cofactor addition measured after 30 mins by Alphascreen assay; conditions: read-out: pIC50 (converted)
Outline: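 TET1 catalytic domain (E1418–V2136, Sf9 baculovirus) at 2 nM was preincubated 10 min with inhibitor (1% DMSO) in HEPES 50 mM pH 7.3, 150 mM NaCl, 0.1% BSA, 0.01% Tween-20. Reaction was started with ascorbate 200 µM, Fe(II) 20 µM, 2OG 20 µM and 5mC ssDNA 10 nM, run 30 min, then EDTA-quenched. Anti-5hmC antibody with AlphaScreen beads, 45–60 min, luminescence read. Three independent replicates.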

[2] = biological target: T1, Methylcytosine dioxygenase TET2 (Homo sapiens, UniProt Q6N021); test: (§1) Inhibition of N-terminal His-tagged recombinant human TET2 catalytic domain LCIdel mutant (D1129 to G1936 residues with Y1481 to N1843 replaced by 3 x GGGGS linker) expressed in Escherichia coli BL21 (DE3) using 5-methylcytosine as substrate preincubated for 10 mins followed by substrate and DNA-cofactor addition measured after 10 mins by Alphascreen assay
[3] = biological target: Methylcytosine dioxygenase TET3 (Homo sapiens, UniProt O43151); test: Inhibition of recombinant human TET3 catalytic domain (E824 to I1795 residues) expressed in baculovirus infected Sf9 cells using 5-methylcytosine as substrate preincubated for 10 mins followed by substrate and DNA-cofactor addition measured after 10 mins by Alphascreen assay; conditions: read-out: pIC50 (converted)
[4] = test system: Methylcytosine dioxygenase TET2 (Homo sapiens), Q6N021 [UNDEFINED MUTATION]; conditions: time 20.0 min
[5] = biological target: T1, Methylcytosine dioxygenase TET2; test: as §1, with “after 12” for “after 10”, “by SPE-MS analysis” for “by Alphascreen assay”
[6] = biological target: Methylcytosine dioxygenase TET1 (Mus musculus, UniProt Q3URK3); test: Inhibition of recombinant mouse TET1 catalytic domain (E1367 to V2039 residues) expressed in baculovirus expression system using 5-methylcytosine as substrate preincubated for 10 mins followed by substrate and DNA-cofactor addition measured after 9 mins by Alphascreen assay
Outline: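 Murine Tet1 catalytic domain (E1367–V2039, High Five baculovirus) at 2 nM was preincubated 10 min with inhibitor (1% DMSO) in HEPES 50 mM pH 7.3, NaCl 150 mM, BSA 0.1%, Tween-20 0.01%. Ascorbate 200 µM, Fe(II) 20 µM, 2OG 20 µM and 5mC ssDNA 10 nM were added; reaction ran 9 min, then EDTA-quenched. AlphaScreen anti-5hmC detection by luminescence.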

Chain of Methylcytosine dioxygenase TET1 (Homo sapiens, UniProt Q8NFU7) (Q8NFU7 whole entry, the tested form may be a part): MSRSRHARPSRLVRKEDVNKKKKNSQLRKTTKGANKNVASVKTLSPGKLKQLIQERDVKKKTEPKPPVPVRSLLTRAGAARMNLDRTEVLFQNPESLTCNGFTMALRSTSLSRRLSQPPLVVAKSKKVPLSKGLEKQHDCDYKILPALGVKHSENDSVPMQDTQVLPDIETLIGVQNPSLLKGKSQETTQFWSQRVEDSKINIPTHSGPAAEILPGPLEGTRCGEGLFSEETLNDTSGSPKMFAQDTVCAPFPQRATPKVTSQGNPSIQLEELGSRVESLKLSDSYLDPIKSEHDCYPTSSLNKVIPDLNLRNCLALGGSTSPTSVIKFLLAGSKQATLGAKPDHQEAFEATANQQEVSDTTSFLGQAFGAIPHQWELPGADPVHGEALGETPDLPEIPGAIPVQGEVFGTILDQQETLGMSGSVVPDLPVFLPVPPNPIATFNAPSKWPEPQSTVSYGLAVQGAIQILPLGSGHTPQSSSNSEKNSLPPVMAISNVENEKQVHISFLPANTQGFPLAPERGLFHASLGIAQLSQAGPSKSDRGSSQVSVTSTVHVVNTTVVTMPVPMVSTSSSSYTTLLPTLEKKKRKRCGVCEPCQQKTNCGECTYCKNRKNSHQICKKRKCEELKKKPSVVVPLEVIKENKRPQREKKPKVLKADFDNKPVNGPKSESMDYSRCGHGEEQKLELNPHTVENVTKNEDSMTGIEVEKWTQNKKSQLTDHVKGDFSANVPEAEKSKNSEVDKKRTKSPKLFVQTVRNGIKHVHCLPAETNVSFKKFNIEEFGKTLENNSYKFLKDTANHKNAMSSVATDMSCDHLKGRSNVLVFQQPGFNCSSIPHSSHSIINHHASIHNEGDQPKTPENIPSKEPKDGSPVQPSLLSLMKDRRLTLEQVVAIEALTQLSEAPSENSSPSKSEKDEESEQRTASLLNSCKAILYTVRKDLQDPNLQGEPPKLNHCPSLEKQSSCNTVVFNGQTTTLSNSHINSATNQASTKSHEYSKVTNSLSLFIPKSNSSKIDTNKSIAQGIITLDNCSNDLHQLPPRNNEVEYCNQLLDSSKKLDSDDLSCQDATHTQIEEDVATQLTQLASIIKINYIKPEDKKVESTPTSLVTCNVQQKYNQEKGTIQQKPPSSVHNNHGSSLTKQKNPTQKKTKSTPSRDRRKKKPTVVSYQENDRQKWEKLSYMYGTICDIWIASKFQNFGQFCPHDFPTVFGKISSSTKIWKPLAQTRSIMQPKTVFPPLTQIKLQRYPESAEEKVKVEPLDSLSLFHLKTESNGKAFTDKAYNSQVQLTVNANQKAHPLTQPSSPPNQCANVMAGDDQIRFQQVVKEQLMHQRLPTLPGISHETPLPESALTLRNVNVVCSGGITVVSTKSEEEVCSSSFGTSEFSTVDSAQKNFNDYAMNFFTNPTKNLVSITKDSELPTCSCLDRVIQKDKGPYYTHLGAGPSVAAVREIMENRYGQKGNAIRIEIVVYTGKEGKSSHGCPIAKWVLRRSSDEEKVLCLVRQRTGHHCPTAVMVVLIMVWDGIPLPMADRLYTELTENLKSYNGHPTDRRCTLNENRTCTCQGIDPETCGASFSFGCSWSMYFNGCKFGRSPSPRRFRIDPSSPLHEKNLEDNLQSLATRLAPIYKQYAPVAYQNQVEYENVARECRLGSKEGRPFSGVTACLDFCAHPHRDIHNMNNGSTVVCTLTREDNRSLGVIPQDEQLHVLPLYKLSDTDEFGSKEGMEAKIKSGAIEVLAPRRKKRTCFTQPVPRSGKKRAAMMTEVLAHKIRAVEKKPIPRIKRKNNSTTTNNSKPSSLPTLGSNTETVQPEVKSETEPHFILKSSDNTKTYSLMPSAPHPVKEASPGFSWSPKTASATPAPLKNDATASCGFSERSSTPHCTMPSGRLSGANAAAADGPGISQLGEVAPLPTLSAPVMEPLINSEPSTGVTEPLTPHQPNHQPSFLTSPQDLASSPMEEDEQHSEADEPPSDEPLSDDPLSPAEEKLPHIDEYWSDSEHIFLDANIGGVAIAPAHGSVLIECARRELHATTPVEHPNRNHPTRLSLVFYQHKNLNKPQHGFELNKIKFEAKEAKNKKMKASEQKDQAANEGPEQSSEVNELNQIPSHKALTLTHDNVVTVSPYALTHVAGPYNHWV
Chain of Methylcytosine dioxygenase TET3 (O43151 whole entry, the tested form may be a part): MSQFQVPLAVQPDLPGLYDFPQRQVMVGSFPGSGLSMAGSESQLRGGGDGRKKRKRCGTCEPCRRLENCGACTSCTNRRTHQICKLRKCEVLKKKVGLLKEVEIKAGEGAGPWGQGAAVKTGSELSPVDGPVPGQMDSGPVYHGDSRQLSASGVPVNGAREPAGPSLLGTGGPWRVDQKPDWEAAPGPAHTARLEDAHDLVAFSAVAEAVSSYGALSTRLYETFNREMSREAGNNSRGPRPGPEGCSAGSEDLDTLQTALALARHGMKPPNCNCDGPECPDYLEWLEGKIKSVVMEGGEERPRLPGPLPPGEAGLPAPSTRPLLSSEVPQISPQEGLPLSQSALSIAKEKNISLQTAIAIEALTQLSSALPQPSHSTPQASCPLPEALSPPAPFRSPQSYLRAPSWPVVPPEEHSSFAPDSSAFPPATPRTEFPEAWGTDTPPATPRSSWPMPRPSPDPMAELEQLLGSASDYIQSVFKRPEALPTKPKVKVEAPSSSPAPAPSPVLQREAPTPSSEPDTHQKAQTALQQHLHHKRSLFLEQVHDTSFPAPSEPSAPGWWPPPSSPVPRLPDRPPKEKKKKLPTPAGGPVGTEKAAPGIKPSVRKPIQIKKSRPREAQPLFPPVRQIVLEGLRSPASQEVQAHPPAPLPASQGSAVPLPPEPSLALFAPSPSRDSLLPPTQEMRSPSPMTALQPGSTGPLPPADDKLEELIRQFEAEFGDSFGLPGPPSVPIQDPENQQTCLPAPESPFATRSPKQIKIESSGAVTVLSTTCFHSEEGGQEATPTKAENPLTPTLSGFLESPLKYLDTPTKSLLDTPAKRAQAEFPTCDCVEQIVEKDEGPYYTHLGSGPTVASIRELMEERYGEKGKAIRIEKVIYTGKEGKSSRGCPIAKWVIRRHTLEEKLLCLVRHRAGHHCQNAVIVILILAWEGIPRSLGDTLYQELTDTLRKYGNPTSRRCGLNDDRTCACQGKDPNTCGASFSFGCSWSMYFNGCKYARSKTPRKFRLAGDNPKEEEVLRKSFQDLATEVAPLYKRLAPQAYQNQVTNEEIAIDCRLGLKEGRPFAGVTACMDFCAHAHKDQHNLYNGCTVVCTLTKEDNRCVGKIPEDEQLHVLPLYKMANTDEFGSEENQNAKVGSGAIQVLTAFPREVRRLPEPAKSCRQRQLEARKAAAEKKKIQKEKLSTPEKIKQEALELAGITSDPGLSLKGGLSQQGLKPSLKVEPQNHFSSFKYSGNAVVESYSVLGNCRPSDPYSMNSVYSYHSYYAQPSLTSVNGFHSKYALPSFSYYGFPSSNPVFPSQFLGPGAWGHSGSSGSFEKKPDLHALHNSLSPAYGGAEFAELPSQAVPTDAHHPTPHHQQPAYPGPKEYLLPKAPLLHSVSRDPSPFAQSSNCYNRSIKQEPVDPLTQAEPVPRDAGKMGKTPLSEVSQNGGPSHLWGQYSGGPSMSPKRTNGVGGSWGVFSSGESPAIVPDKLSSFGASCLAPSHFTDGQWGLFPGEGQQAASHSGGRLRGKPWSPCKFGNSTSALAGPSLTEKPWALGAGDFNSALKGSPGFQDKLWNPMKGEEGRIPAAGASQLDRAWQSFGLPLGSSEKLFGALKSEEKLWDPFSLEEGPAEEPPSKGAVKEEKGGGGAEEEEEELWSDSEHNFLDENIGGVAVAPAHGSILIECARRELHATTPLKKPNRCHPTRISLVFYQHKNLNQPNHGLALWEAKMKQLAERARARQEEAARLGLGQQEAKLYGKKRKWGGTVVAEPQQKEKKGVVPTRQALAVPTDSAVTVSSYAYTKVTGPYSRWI

Structure (SMILES) | IC50 [1] [µM] | pIC50 [2] | IC50 [3] [µM] | deltapIC50 [4] | pIC50 [5] | IC50 [6] [µM]
CC[C@H](C)[C@H](NC(=O)[C@H](CC(C)C)NC(=O)[C@@H](Cc1ccc(O)cc1)NC(C)=O)C(=O)N[C@@H](Cc1ccc(O)cc1)C(=O)N[C@@H](C)C(=O)N[C@@H](Cc1ccc(O)cc1)C(=O)N[C@@H](Cc1ccc(O)cc1)C(=O)N[C@H](C(=O)N[C@@H](Cc1c[nH]c2ccccc12)C(=O)N[C@@H](Cc1c[nH]c2ccccc12)C(=O)N[C@@H](CCC(=O)O)C(=O)N[C@@H](Cc1cnc[nH]1)C(=O)N[C@@H](CO)C(=O)N[C@@H](CS)C(N)=O)[C@@H](C)O | 70.8 | < 4 | 30.9 |  |  | 
CC[C@H](C)[C@@H]1NC(=O)[C@H](CCC(N)=O)NC(=O)[C@H](Cc2ccc(O)cc2)NC(=O)[C@H](Cc2ccc(O)cc2)NC(=O)[C@H]([C@@H](C)O)NC(=O)[C@H](CCCCN)NC(=O)[C@H](C(C)C)NC(=O)[C@H](CCCNC(=N)N)NC(=O)[C@H](Cc2ccc(O)cc2)NC(=O)[C@@H](Cc2ccc(O)cc2)NC(=O)CSC[C@@H](C(N)=O)NC(=O)[C@H](CO)NC(=O)[C@H](CC(C)C)NC(=O)[C@H](Cc2ccc(O)cc2)NC(=O)[C@H](C(C)C)NC(=O)[C@H](Cc2ccc(O)cc2)NC(=O)[C@H]([C@@H](C)O)NC1=O | 0.794 | 5.52 | 2.69 | -0.01 | 5.51 | 4.07
CC[C@H](C)[C@@H]1NC(=O)[C@H](Cc2ccc(O)cc2)NC(=O)[C@H](Cc2ccc(O)cc2)NC(=O)[C@H](C(C)C)NC(=O)[C@@H](Cc2ccc(O)cc2)NC(=O)CSC[C@@H](C(N)=O)NC(=O)[C@H]([C@@H](C)O)NC(=O)[C@H](CCC(=O)O)NC(=O)[C@H](Cc2ccccc2)NC(=O)[C@H](C(C)C)NC(=O)[C@H](C)NC(=O)[C@H](CCCNC(=N)N)NC(=O)[C@H](CS)NC(=O)[C@H](Cc2c[nH]c3ccccc23)NC(=O)[C@H](Cc2c[nH]c3ccccc23)NC(=O)[C@@H]2CCCN2C1=O | 44.7 | < 4 | 31.6 | > 1.44 | 5.44 | 38.9
C[C@@H]1NC(=O)[C@H](Cc2ccccc2)NC(=O)[C@H](Cc2ccc(O)cc2)NC(=O)[C@H](Cc2ccc(O)cc2)NC(=O)[C@H](CCCNC(=N)N)NC(=O)[C@@H](Cc2ccc(O)cc2)NC(=O)CSC[C@@H](C(N)=O)NC(=O)[C@H](C)NC(=O)[C@H](Cc2c[nH]c3ccccc23)NC(=O)[C@H](Cc2c[nH]c3ccccc23)NC(=O)[C@H]([C@@H](C)O)NC(=O)[C@H](Cc2ccc(O)cc2)NC1=O | 0.468 | 5.52 | 2.75 | -0.5 | ~ 5 | 3.63
CC[C@H](C)[C@@H]1NC(=O)[C@H](CCC(N)=O)NC(=O)[C@H](Cc2c[nH]cn2)NC(=O)[C@H](Cc2ccc(O)cc2)NC(=O)[C@H]([C@@H](C)O)NC(=O)[C@H](CCCCN)NC(=O)[C@H](C(C)C)NC(=O)[C@H](CCCNC(=N)N)NC(=O)[C@H](Cc2ccc(O)cc2)NC(=O)[C@@H](Cc2ccc(O)cc2)NC(=O)CSC[C@@H](C(N)=O)NC(=O)[C@H](CO)NC(=O)[C@H](C(C)C)NC(=O)[C@H](Cc2ccc(O)cc2)NC(=O)[C@H](C(C)C)NC(=O)[C@H](Cc2ccc(O)cc2)NC(=O)[C@H]([C@@H](C)O)NC1=O | 0.776 | 5.89 | 0.501 | -0.34 | 5.55 | 1.35
CC[C@H](C)[C@@H]1NC(=O)[C@H](CCCNC(=N)N)NC(=O)[C@@H](Cc2ccc(O)cc2)NC(=O)CSC[C@@H](C(N)=O)NC(=O)[C@H](Cc2ccc(O)cc2)NC(=O)[C@H](C(C)C)NC(=O)[C@H](CC(N)=O)NC(=O)[C@H](Cc2c[nH]c3ccccc23)NC(=O)[C@H](Cc2c[nH]c3ccccc23)NC(=O)[C@H]([C@@H](C)O)NC(=O)[C@H](Cc2ccc(O)cc2)NC(=O)[C@H](Cc2ccccc2)NC(=O)[C@H](CC(C)C)NC(=O)[C@H](Cc2ccc(O)cc2)NC1=O | 1.15 | 5.59 | 2.4 | 0.02 | 5.61 | 3.39
CC[C@H](C)[C@@H]1NC(=O)[C@H](Cc2ccccc2)NC(=O)[C@H](Cc2ccc(O)cc2)NC(=O)[C@H](CC(C)C)NC(=O)[C@H](CCCNC(=N)N)NC(=O)[C@H](C)NC(=O)[C@H](Cc2c[nH]c3ccccc23)NC(=O)[C@H](Cc2c[nH]c3ccccc23)NC(=O)[C@@H]2CCCN2C(=O)[C@H](C(C)C)NC(=O)[C@H](Cc2ccc(O)cc2)NC(=O)[C@@H](Cc2ccccc2)NC(=O)[C@H](CCCCN)NC(=O)[C@@H](Cc2ccc(O)cc2)NC(=O)CSC[C@H](C(N)=O)NC(=O)CNC1=O | 0.24 | 5.95 | 1.02 | -0.43 | 5.52 | 1.1
CC[C@H](C)[C@@H]1NC(=O)[C@H](CCC(N)=O)NC(=O)[C@H](Cc2ccc(O)cc2)NC(=O)[C@H](Cc2ccc(O)cc2)NC(=O)[C@H]([C@@H](C)O)NC(=O)[C@H](CCCCN)NC(=O)[C@H](C(C)C)NC(=O)[C@H](CCCNC(=N)N)NC(=O)[C@H](Cc2ccc(O)cc2)NC(=O)[C@@H](Cc2ccc(O)cc2)NC(=O)CSC[C@@H](C(N)=O)NC(=O)[C@H](CO)NC(=O)[C@H](C(C)C)NC(=O)[C@H](Cc2ccc(O)cc2)NC(=O)[C@H](C(C)C)NC(=O)[C@H](Cc2ccc(O)cc2)NC(=O)[C@H]([C@@H](C)O)NC1=O | 1.35 | 5.11 | 6.03 | 0.39 | 5.5 | 8.71
CC[C@H](C)[C@@H]1NC(=O)[C@@H](Cc2ccc(O)cc2)NC(=O)CSC[C@@H](C(N)=O)NC(=O)[C@H](CCCNC(=N)N)NC(=O)[C@H](Cc2c[nH]c3ccccc23)NC(=O)[C@H](Cc2c[nH]c3ccccc23)NC(=O)[C@H]([C@@H](C)O)NC(=O)[C@H](Cc2ccc(O)cc2)NC(=O)[C@H](Cc2ccc(O)cc2)NC(=O)[C@H](CCCNC(=N)N)NC(=O)[C@H](Cc2ccc(O)cc2)NC(=O)[C@H](C(C)C)NC1=O | 0.269 | 5.66 | 1.38 | -0.19 | 5.47 | 1.78
CC(C)C[C@@H]1NC(=O)[C@H](Cc2ccc(O)cc2)NC(=O)[C@H](Cc2c[nH]c3ccccc23)NC(=O)[C@@H](Cc2ccc(O)cc2)NC(=O)CSC[C@@H](C(N)=O)NC(=O)[C@H](Cc2ccccc2)NC(=O)[C@H](Cc2c[nH]c3ccccc23)NC(=O)[C@@H]2CCCN2C(=O)[C@H](C(C)C)NC(=O)[C@H](CCCNC(=N)N)NC(=O)[C@H](Cc2ccc(O)cc2)NC(=O)[C@H](CO)NC(=O)[C@@H]2CCCN2C1=O | 0.174 | 5.49 | 2.4 | -0.3 | 5.19 | 3.47
CC[C@H](C)[C@@H]1NC(=O)[C@H](Cc2c[nH]c3ccccc23)NC(=O)[C@H](Cc2c[nH]c3ccccc23)NC(=O)[C@H]([C@@H](C)O)NC(=O)[C@H](Cc2ccc(O)cc2)NC(=O)[C@H](CC(N)=O)NC(=O)[C@H](Cc2ccc(O)cc2)NC(=O)[C@H](Cc2ccc(O)cc2)NC(=O)[C@H](CC(C)C)NC(=O)[C@H](CCCCN)NC(=O)[C@@H](Cc2c[nH]c3ccccc23)NC(=O)CSC[C@@H](C(N)=O)NC1=O | 0.603 | 6.03 | 0.692 | -0.63 | 5.4 | 1.05
CC[C@H](C)[C@@H]1NC(=O)[C@H](CO)NC(=O)[C@H](CCCNC(=N)N)NC(=O)[C@H](CC(C)C)NC(=O)[C@H](Cc2c[nH]cn2)NC(=O)[C@H](CC(C)C)NC(=O)[C@@H]2CCCN2C(=O)[C@H]([C@@H](C)CC)NC(=O)[C@@H](Cc2c[nH]c3ccccc23)NC(=O)CSC[C@@H](C(N)=O)NC(=O)[C@H](CO)NC(=O)[C@H](CCCNC(=N)N)NC(=O)CNC(=O)[C@H](CC(N)=O)NC(=O)[C@H](Cc2ccc(O)cc2)NC(=O)[C@H](C)NC(=O)[C@H](CC(C)C)NC1=O | 0.692 | 4.65 | 18.2 | 0.2 | 4.85 | 27.5
C[C@@H]1NC(=O)[C@H](Cc2c[nH]c3ccccc23)NC(=O)[C@H](Cc2ccc(O)cc2)NC(=O)[C@H](Cc2ccc(O)cc2)NC(=O)[C@H](CCCCN)NC(=O)[C@H](CC(=O)O)NC(=O)[C@H]([C@@H](C)O)NC(=O)[C@@H](Cc2c[nH]c3ccccc23)NC(=O)CSC[C@@H](C(N)=O)NC(=O)[C@H](CO)NC(=O)[C@H](Cc2c[nH]c3ccccc23)NC(=O)[C@H](Cc2c[nH]c3ccccc23)NC(=O)[C@H]([C@@H](C)O)NC(=O)[C@H](Cc2ccc(O)cc2)NC1=O | 0.794 | 5.41 | 3.55 | -0.79 | 4.62 | 4.37
